Experimental data as given in ChEMBL document CHEMBL3797115, “Design and synthesis of peptide conjugates of phosphoramide mustard as prodrugs activated by prostate-specific antigen” (Bioorg Med Chem, 2016).
Starred links: 1 amine or outer side, 2 acyl side, 3 side chain; linkers in the order of their positions; H or OH if unused. Non-standard residues stand in square brackets, D forms with d. Residues, ends and D or L forms follow the SMILES beside them. *: point of attachment. X1 = NP(=O)(OCc1c(F)c(F)c(N*)c(F)c1F)N(CCCl)CCCl; X3 = NP(=O)(OCc1c(F)cc(N*)cc1F)N(CCCl)CCCl; X2 = NP(=O)(OCc1ccc(N*)c(F)c1)N(CCCl)CCCl; X5 = NP(=O)(OCc1ccc(N*)cc1F)N(CCCl)CCCl; X4 = NP(=O)(OCc1ccc(N*)cc1)N(CCCl)CCCl; Glutaryl = O=C(CCCC(=O)[*:2])[*:1]; Hyp = O=C(O)[C@@H]1C[C@@H](O)CN1; Chg = N[C@H](C(=O)O)C1CCCCC1

Key:
[1] = tested on: LNCaP; assay: Antiproliferative activity against human LNCAP cells expressing prostate specific antigen after 72 hrs by MTT assay; format: functional, cell-based
In short: (§1)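 LNCaP (PSA-producing) and DU145 (non-PSA) cells grown in RPMI 1640 with 10% FBS; 7500 LNCaP or 500 DU145 cells/well, grown 48 h. Medium then switched to serum-free RPMI with 2% TCM, no phenol red. Conjugates 0.01–100 µM for 72 h; medium alone as negative control. MTT 4 h at 37 °C, read at 570 nm; IC50 interpolated from percent of control growth.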

[2] = target: T1, Prostate-specific antigen (Homo sapiens, UniProt P07288); assay: Prodrug activation assessed as prostate specific antigen (unknown origin)-mediated drug metabolism in Tris/HCl buffer pH 8 at 0.16 mM by HPLC analysis; format: ADME; details: pH 8, 160 µM, TDE = time-dependent effect
T1 sequence (P07288 whole entry): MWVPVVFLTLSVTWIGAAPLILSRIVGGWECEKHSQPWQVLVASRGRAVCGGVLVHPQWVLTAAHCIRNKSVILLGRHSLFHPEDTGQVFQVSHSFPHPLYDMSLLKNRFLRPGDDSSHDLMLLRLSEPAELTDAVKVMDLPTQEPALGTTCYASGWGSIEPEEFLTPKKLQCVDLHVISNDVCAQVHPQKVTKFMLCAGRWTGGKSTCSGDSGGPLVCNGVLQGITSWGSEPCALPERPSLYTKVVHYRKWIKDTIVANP
In short: (§2)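 Purified PSA with substrate at 1:100 enzyme/substrate molar ratio, 37 °C, Tris/HCl pH 8.0 with 10 mM CaCl2 and 0.1% Tween-20. Substrate stocks 10 mM in DMSO. Aliquots taken at intervals, quenched with 20% acetonitrile, frozen, then analysed by HPLC for substrate loss. Cleavage site after Gln confirmed by LC/MS.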

[3] = target: T1, Prostate-specific antigen; assay: Prodrug activation assessed as prostate specific antigen (unknown origin)-mediated drug metabolism in Tris/HCl buffer pH 8 at 100 uM measured as half life by HPLC analysis; format: ADME; details: pH 8, 100 µM; in short: as §2
[4] = Half life in Tris buffer pH 8 at 100 uM by HPLC analysis; format: ADME
In short: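 Conjugate at 100 µM incubated at 37 °C in 50 mM Tris/HCl pH 8.0 with 10 mM CaCl2 and 0.1% Tween-20, without enzyme. Loss of conjugate followed over time by HPLC to give half-life.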

[5] = Antiproliferative activity against human DU145 cells after 72 hrs by MTT assay; format: functional, cell-based; details: DU-145, 72 h; in short: as §1
[6] = target: T1, Prostate-specific antigen; assay: Prodrug activation assessed as prostate specific antigen (unknown origin)-mediated drug metabolism in Tris/HCl buffer at pH 8 measured after 2 hrs by HPLC analysis; format: ADME; details: pH 8, 2 h; in short: as §2

In the case of `C[C@H](NC(=O)[C@@H]1C[C@@H](O)CN1C(=O)CCCC(=O)O)C(=O)N[C@@H](CO)C(=O)N[C@H](C(=O)N[C@@H](CCC(N)=O)C(=O)Nc1c(F)c(F)c(COP(N)(=O)N(CCCl)CCCl)c(F)c1F)C1CCCCC1` (some centres undefined) (Glutaryl-[Hyp]AS[Chg]Q-X1), the IC50 [1] is reported as over 100 µM, the Drug metabolism [2] is reported as “tde” and the t1/2 [3] is reported as 1.1 h. It also gave a half-life at 100 µM [4] of 178 h and an IC50 [5] of over 100 µM.
In the case of `C[C@H](NC(=O)[C@@H]1C[C@@H](O)CN1C(=O)CCCC(=O)O)C(=O)N[C@@H](CO)C(=O)N[C@H](C(=O)N[C@@H](CCC(N)=O)C(=O)Nc1ccc(COP(N)(=O)N(CCCl)CCCl)cc1F)C1CCCCC1` (some centres undefined) (Glutaryl-[Hyp]AS[Chg]Q-X2), the IC50 [1] is reported as 29 µM, the Drug metabolism [2] is reported as “tde” and the t1/2 [3] is reported as 0.65 h. For the same compound, the half-life at 100 µM [4] was 465 h and the IC50 [5] was over 100 µM.
For `C[C@H](NC(=O)[C@@H]1C[C@@H](O)CN1C(=O)CCCC(=O)O)C(=O)N[C@@H](CO)C(=O)N[C@H](C(=O)N[C@@H](CCC(N)=O)C(=O)Nc1cc(F)c(COP(N)(=O)N(CCCl)CCCl)c(F)c1)C1CCCCC1` (some centres undefined) (Glutaryl-[Hyp]AS[Chg]Q-X3), the IC50 [1] was 20 µM, the Drug metabolism [2] was “tde” and the t1/2 [3] was 1.7 h. The half-life at 100 µM [4] was 131 h and the IC50 [5] was over 100 µM.
With `C[C@H](NC(=O)[C@@H]1C[C@@H](O)CN1C(=O)CCCC(=O)O)C(=O)N[C@@H](CO)C(=O)N[C@H](C(=O)N[C@@H](CCC(N)=O)C(=O)Nc1ccc(COP(N)(=O)N(CCCl)CCCl)cc1)C1CCCCC1` (some centres undefined) (Glutaryl-[Hyp]AS[Chg]Q-X4) the IC50 [1] was 11 µM, the Drug metabolism [2] was “tde” and the t1/2 [3] was 2.1 h. For the same compound, the half-life at 100 µM [4] was 46 h and the IC50 [5] was 35 µM.
With `C[C@H](NC(=O)[C@@H]1C[C@@H](O)CN1C(=O)CCCC(=O)O)C(=O)N[C@@H](CO)C(=O)N[C@H](C(=O)N[C@@H](CCC(N)=O)C(=O)Nc1ccc(COP(N)(=O)N(CCCl)CCCl)c(F)c1)C1CCCCC1` (some centres undefined) (Glutaryl-[Hyp]AS[Chg]Q-X5) the IC50 [1] was 5.3 µM, the Drug metabolism [2] was “tde” and the t1/2 [3] was 0.93 h. For the same compound, the half-life at 100 µM [4] was 105 h and the IC50 [5] was over 100 µM.
For `COc1cccc2c1C(=O)c1c(O)c3c(c(O)c1C2=O)C[C@](O)(C(=O)CO)C[C@H]3O[C@@H]1C[C@@H](NC(=O)[C@@H](CC(C)C)NC(=O)[C@@H](CO)NC(=O)[C@@H](CCC(N)=O)NC(=O)[C@H](NC(=O)[C@@H](CO)NC(=O)[C@@H](C)NC(=O)[C@@H]2C[C@@H](O)CN2C(=O)CCCC(=O)O)C2CCCCC2)[C@@H](O)[C@@H](C)O1` (stereo in doubt), the IC50 [1] was 1.1 µM, the Drug metabolism [6] was “metabolite_detected” and the t1/2 [3] was 0.6 h. For the same compound, the IC50 [5] was over 100 µM.
